Laboratory results from PubChem BioAssay.
Activity calls are given as the source filed them. Cut-off read from the data, not from the text of the source, unless noted: active = inhibition above about 30%; inactive = the rest.

Assays:
[1] = reduced viability of SK-BR-3 breast cancer cells – cell-based, 24 h, human, pilot screen (AID 572;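 active = viability at or below 10% of carrier control in both of two separate runs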;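 note: compound exposure lasted between 18 and 24 h rather than exactly 24 h; 100% = carrier-treated control wells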); conditions: SK-BR-3 viability, CellTiter-Glo luminescence, at 10 µM, stronger effect = lower value
[2] = HUVEC growth inhibition – cell-based, human, primary screen (AID 575;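 active = viability at or below 30% in both replicate assays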;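 note: 100% = median of untreated cell wells with 0.1% DMSO on each plate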); conditions: HUVEC proliferation, CellTiter-Glo luminescence, 72 h; at 10 µM; stronger effect = lower value
Outline: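 Test system: HUVEC primary cells. Quantity: 1250 endothelial cells in each well. Dosing: single-point 10 µM, DMSO 0.1% final. Incubation: 72 h treatment at 37 °C. Measured by: CTG luminescence. Control set: DMSO cell controls and MePR drug controls. Plate: collagen-coated 384-well format.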

[3] = H69AR cell proliferation blockers – human, duplicate replicates, primary screen (AID 580;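 active = viability at or under a set limit in both replicates, limit being median viability minus 3 SD, cut at about 48% in these data, passing the limit was not always enough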;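 note: 100% = mean luminescence of untreated wells and 0% = no signal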); conditions: H69AR lung tumor cells viability, ATP luminescence, 72 h; at 10 µM; stronger effect = lower value
[4] = MRP1 drug-resistance reversers in H69AR cells – cell-based, doxorubicin co-treatment, pilot screen (AID 601;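 active = viability loss from added drug above about 55%, and viability with drug at most 40%, in both replicates, limit read from the data, passing the limit was not always enough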); conditions: CellTiter-Glo, 72 h, at 10 µM; for differential viability (reversal): stronger effect = higher value
[5] = yeast transport mutant growth inhibition pilot in 384-well plates, post-Golgi transport modulator project (AID 636; in the data active = inhibition above about 31%); conditions: absorbance 615 nm, about 18 h, stronger effect = higher value
[6] = growth suppression of yeast trafficking mutant, preliminary HTS, modulators of trafficking downstream of Golgi apparatus project, 1536-format plate, OD 615 nm (AID 637); conditions: yeast transport mutant growth, absorbance 615 nm, 18 h; stronger effect = higher value
[7] = H69AR cells + 2 uM doxorubicin, measured here: viability with 2 uM doxorubicin, stronger effect = lower value
[8] = H69AR cells, compound alone cytotoxicity

SMILES | viability [1] | viability [2] | viability [3] | differential viability (reversal) ([4]; H69AR cells + 2 uM doxorubicin) | viability [4, 7] [%] | viability [4, 8] [%] | inhibition [5] | inhibition [6]
CCOC(=O)c1ccc(CNC(=O)C(Cc2c[nH]c3ccccc23)NC(C)=O)o1 (centres undefined) | 90% (inactive) | 90.3% (inactive) | 101% (inactive) | 8.63% (inactive) | 92.3 | 101 | -6.99% (inactive) | 0.36% (inactive)
COCCNC(=O)c1snc2ccc(Cl)cc12 | 89% (inactive) | 83.4% (inactive) | 102% (inactive) | 10.2% (inactive) | 91.5 | 102 | 4.42% (inactive) | 4.43% (inactive)
CCN(CC)c1nc(N(CC)CC)[nH]c(=O)n1 | 112% (inactive) | 110% (inactive) | 94.7% (inactive) | 2.19% (inactive) | 92.6 | 94.7 | -4.94% (inactive) | 6.72% (inactive)
O=C(CN1C(=O)COc2ccccc21)N(Cc1cccnc1)Cc1ccccc1F | 78% (inactive) | 96.6% (inactive) | 83.5% (inactive) | 8.57% (inactive) | 74.9 | 83.5 | -2.97% (inactive) | 0.55% (inactive)
CCOc1cc(C(=O)Nc2c3c(nn2C(C)(C)C)CS(=O)C3)cc(OCC)c1OCC (centres undefined) | 103% (inactive) | 96.7% (inactive) | 101% (inactive) | 7.14% (inactive) | 93.7 | 101 | -1.04% (inactive) | -7.54% (inactive)
O=C(CSc1nnc(-c2ccccc2Br)o1)Nc1cccc2ccccc12 | 89% (inactive) | 101% (inactive) | 105% (inactive) | 24.2% (inactive) | 81.2 | 105 | 0.39% (inactive) | -4.43% (inactive)
CCCOc1cccc(C(=O)Nc2cc(NC(=O)c3ccco3)ccc2OC)c1 | 88% (inactive) | 85.1% (inactive) | 85% (inactive) | -6.07% (inactive) | 91.1 | 85 | -3.78% (inactive) | -2.55% (inactive)
COc1nc(OC)nc(N2CCC(C(=O)NCc3cccs3)CC2)n1 | 93% (inactive) | 101% (inactive) | 91.9% (inactive) | -1.4% (inactive) | 93.3 | 91.9 | -5.32% (inactive) | -9.51% (inactive)
COc1ccc(-c2noc(COc3ccc(C)c(C)c3)n2)cc1OC | 110% (inactive) | 108% (inactive) | 94.1% (inactive) | -2.45% (inactive) | 96.6 | 94.1 | -7.3% (inactive) | -1.64% (inactive)
Cc1cc(C(=O)Nc2nc3c(s2)CCCC3)cs1 | 93% (inactive) | 67.5% (inactive) | 91.9% (inactive) | 14% (inactive) | 77.8 | 91.9 | -0.14% (inactive) | -7.58% (inactive)
CC1=C(C(=O)N2CCOCC2)C(c2ccccc2F)C2=C(CCCC2=O)N1 (centres undefined) | 110% (inactive) | 104% (inactive) | 98.8% (inactive) | -2.68% (inactive) | 101 | 98.8 | -2.88% (inactive) | 0.91% (inactive)
COc1ccc(OCC(=O)Nc2ccc(N3CCOCC3)c(Cl)c2)cc1 | 99% (inactive) | 96.1% (inactive) | 90.3% (inactive) | 2.16% (inactive) | 88.2 | 90.3 | -4.25% (inactive) | -2.1% (inactive)
COc1ccc2c(c1)c(CC(=O)O)c(C)n2C(=O)c1ccc(Cl)cc1 | 99% (inactive) | 69.3% (inactive) | 95.6% (inactive) | 3.25% (inactive) | 92.3 | 95.6 | -4.16% (inactive) | 0.5% (inactive)
N#CC1=C(N)C(C#N)(C#N)[C@H](c2ccsc2)[C@H]2COCC=C12 | 126% (inactive) | 96% (inactive) | 97.4% (inactive) | 2.33% (inactive) | 95.1 | 97.4 | -6.03% (inactive) | 2.58% (inactive)
CC1CCN(CCCNC(=O)c2coc3nc4ccccc4nc23)CC1 | 148% (inactive) | 90.6% (inactive) | 92.9% (inactive) | -6.4% (inactive) | 99.3 | 92.9 | -2.73% (inactive) | -2.13% (inactive)
O=C(c1cccc2c1C(=O)N(Cc1cccnc1)C2)N1CCN(c2ccccc2)CC1 | 127% (inactive) | 97.3% (inactive) | 93.3% (inactive) | 3.83% (inactive) | 89.5 | 93.3 | -4.93% (inactive) | -1.09% (inactive)
CS(=O)(=O)N1CCc2cc(S(=O)(=O)Nc3ccc4oc5c(c4c3)CCCC5)ccc21 | 76% (inactive) | 43.3% (inactive) | 88.9% (inactive) | -13.8% (inactive) | 103 | 88.9 | -2.47% (inactive) | 0% (inactive)
COC(=O)c1c(NC(=O)CCc2ccc(C)o2)sc(C)c1C | 112% (inactive) | 90.5% (inactive) | 81.7% (inactive) | 1.81% (inactive) | 79.9 | 81.7 | -2.4% (inactive) | 1.27% (inactive)
CCc1nc(SCC(=O)NCc2ccco2)c2c3c(sc2n1)CCCC3 | 97% (inactive) | 78.8% (inactive) | 67.8% (inactive) | -9.31% (inactive) | 77.1 | 67.8 | -3.12% (inactive) | -3.44% (inactive)
CCOc1ccc(C2C(C#N)=C(N)Oc3cc(C)n(Cc4ccco4)c(=O)c32)cc1OC (centres undefined) | 99% (inactive) | 84.2% (inactive) | 76.7% (inactive) | -5.13% (inactive) | 81.9 | 76.7 | -0.41% (inactive) | -8.23% (inactive)
O=C(O)Cc1ccccc1C(=O)O | 120% (inactive) | 92.2% (inactive) | 95.1% (inactive) | -0.3% (inactive) | 95.4 | 95.1 | -6.85% (inactive) | 1.29% (inactive)
COc1c2occc2c(OC)c2c(=O)cc(C)oc12 | 87% (inactive) | 67.9% (inactive) | 91.2% (inactive) | -1.66% (inactive) | 92.8 | 91.2 | 0.13% (inactive) | -5.17% (inactive)
COc1ccc(OC)c(NC(=O)C2C3CC4OC(=O)C2C4C3)c1 (centres undefined) | 103% (inactive) | 102% (inactive) | 98.3% (inactive) | 8.29% (inactive) | 90 | 98.3 | -6.89% (inactive) | -4% (inactive)
